Measured values as given in ChEMBL document CHEMBL1140547, “Potent oxindole based human beta3 adrenergic receptor agonists” (Bioorg Med Chem Lett, 2007).

Columns and labels:
[1] = target: T1, Beta-3 adrenergic receptor (Homo sapiens, UniProt P13945); assay: Agonist activity at human beta-3 adrenergic receptor expressed in CHO cells assessed as cAMP level; assay type: functional, cell-based
In short: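 cAMP accumulation measured in CHO cells expressing the human β receptor. Intrinsic activity is the compound's maximal response as a percentage of the maximal isoproterenol response.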
Target sequence in this assay (P13945 whole entry): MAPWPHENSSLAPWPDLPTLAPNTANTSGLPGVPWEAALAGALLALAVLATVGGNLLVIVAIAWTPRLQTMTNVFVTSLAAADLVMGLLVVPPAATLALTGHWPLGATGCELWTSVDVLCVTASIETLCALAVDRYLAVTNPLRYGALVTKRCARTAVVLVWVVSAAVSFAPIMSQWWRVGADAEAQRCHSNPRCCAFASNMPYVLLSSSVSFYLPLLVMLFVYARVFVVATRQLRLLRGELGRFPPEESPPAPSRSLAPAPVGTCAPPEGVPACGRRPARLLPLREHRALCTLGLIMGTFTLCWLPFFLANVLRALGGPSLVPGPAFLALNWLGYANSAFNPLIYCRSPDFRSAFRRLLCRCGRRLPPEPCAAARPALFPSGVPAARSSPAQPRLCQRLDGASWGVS

[2] = target: T1, Beta-3 adrenergic receptor; assay: Agonist activity at human beta-3 adrenergic receptor expressed in CHO cells assessed as cAMP level relative to isoproterenol; assay type: functional, cell-based
In short: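 CHO cells expressing human β3 adrenergic receptor; agonism read out as cAMP level. Intrinsic activity taken as the compound's maximal response expressed as percentage of the maximal response to isoproterenol at […]; n = 3.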
Target sequence in this assay (P13945 whole entry, looked up): as the sequence (P13945 whole entry) above

[3] = target: Beta-1 adrenergic receptor (Homo sapiens, UniProt P08588); assay: Agonist activity at human beta-1 adrenergic receptor expressed in CHO cells assessed as cAMP level; assay type: functional, cell-based
[4] = target: Beta-2 adrenergic receptor (Homo sapiens, UniProt P07550); assay: Agonist activity at human beta-2 adrenergic receptor expressed in CHO cells assessed as cAMP level; assay type: functional, cell-based
Cardiac atrium = assay: Effect on rat atrial tachycardia assessed as increase in heart rate; assay type: functional
In short: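 Isolated rat atria were used to score tachycardia. The value is the maximal response, or the response at a single fixed high agonist level when no maximum was reached.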

Rattus norvegicus [5] = assay: Effect on food consumption in diet induced obese Long Evans rat at 10 mg/kg, po; assay type: functional
In short: (§1)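 Diet-induced obese Long Evans rats received one oral dose (1 or 10 mg/kg) or vehicle. Indirect calorimetry tracked respiratory quotient over 24 h. RQ reduction and energy expenditure increase were expressed as % versus vehicle over 20 h. Food consumption was recorded in g. Statistical significance was assessed against vehicle.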

Rattus norvegicus [6] = assay: Effect on food consumption in diet induced obese Long Evans rat at 1 mg/kg, po; assay type: functional; in short: as §1
Rattus norvegicus [7] = assay: Increase in energy expenditure in diet induced obese Long Evans rat at 1 mg/kg, po after 20 hrs relative to control; assay type: functional; in short: as §1
Rattus norvegicus [8] = assay: Increase in energy expenditure in diet induced obese Long Evans rat at 10 mg/kg, po after 20 hrs relative to control; assay type: functional; in short: as §1
[9] = Oral bioavailability in F344 rat; conditions: in vivo
Rattus norvegicus [10] = assay: Reduction in respiratory quotient in diet induced obese Long Evans rat at 1 mg/kg, po after 20 hrs relative to control; assay type: functional; parameters: scale not given: the % may be the effect or the level left; in short: as §1
[11] = target: Beta-3 adrenergic receptor (Rattus norvegicus, UniProt P26255); assay: Agonist activity at rat beta-3 adrenergic receptor; assay type: functional
[12] = Oral bioavailability in rat […]; assay type: ADME, organism-based; conditions: in vivo
Rattus norvegicus [13] = assay: Reduction in respiratory quotient in diet induced obese Long Evans rat at 10 mg/kg, po after 20 hrs relative to control; assay type: functional; parameters: scale not given: the % may be the effect or the level left; in short: as §1

Chain of Beta-2 adrenergic receptor (P07550 whole entry): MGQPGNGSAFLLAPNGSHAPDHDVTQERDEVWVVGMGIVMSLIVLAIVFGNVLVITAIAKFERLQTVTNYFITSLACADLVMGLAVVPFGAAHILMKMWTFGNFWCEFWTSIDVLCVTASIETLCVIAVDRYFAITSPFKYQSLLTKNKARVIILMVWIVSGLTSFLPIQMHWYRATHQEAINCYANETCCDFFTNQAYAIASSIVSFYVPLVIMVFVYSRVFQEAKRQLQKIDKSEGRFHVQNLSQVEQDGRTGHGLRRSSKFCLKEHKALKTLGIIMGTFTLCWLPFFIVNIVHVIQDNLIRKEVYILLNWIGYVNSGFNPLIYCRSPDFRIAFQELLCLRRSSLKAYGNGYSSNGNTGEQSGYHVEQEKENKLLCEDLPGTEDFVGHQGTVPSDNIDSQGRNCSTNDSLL
Chain of Beta-1 adrenergic receptor (P08588 whole entry): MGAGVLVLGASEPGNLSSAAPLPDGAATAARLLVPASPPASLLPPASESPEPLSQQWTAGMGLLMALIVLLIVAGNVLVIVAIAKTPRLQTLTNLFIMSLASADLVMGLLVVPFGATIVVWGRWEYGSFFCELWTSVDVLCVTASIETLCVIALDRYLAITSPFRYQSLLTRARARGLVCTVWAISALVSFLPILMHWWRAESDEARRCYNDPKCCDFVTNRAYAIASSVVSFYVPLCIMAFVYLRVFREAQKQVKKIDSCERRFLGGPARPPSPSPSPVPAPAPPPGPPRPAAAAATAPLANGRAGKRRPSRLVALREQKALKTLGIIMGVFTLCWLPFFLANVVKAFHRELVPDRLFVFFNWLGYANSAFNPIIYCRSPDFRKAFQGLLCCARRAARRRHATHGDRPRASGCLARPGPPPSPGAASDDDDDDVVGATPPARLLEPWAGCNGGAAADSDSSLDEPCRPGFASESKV
Chain of Beta-3 adrenergic receptor (Rattus norvegicus, UniProt P26255) (P26255 whole entry): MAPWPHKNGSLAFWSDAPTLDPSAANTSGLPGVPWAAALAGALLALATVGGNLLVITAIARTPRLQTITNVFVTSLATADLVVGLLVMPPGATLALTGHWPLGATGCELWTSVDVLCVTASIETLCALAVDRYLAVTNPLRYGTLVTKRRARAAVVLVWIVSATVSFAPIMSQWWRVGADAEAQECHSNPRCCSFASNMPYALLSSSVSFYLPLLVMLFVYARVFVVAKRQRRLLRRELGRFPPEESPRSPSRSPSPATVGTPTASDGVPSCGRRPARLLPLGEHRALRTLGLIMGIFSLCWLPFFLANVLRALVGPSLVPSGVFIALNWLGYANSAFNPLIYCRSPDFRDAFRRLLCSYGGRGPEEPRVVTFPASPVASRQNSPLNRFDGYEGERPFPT

| EC50 [1] | Emax [2] | EC50 [3] | EC50 [4] | bioavailability [9] | EC50 [11] | bioavailability [12] | Compound | Activity (Cardiac atrium) | Activity (Rattus norvegicus [5]) | Activity (Rattus norvegicus [6]) | Activity (Rattus norvegicus [7]) | Activity (Rattus norvegicus [8]) | Activity (Rattus norvegicus [10]) | Activity (Rattus norvegicus [13]) |
| --- | --- | --- | --- | --- | --- | --- | --- | --- | --- | --- | --- | --- | --- | --- |
| 14 nM | 49.4% | > 10000 nM | > 10000 nM | – | – | – | CC(C)CC1C(=O)Nc2cccc(OC[C@@H](O)CNC(C)(C)Cc3ccc(Oc4ccc(C(N)=O)cn4)cc3)c21 (stereo not given in full) | – | – | – | – | – | – | – |
| 268 nM | 48.5% | > 10000 nM | > 10000 nM | – | – | – | CC(C)(Cc1ccc(Oc2ccc(C(N)=O)cn2)cc1)NC[C@H](O)COc1cccc2c1C(Cc1ccccc1)(Cc1ccccc1)C(=O)N2 | – | – | – | – | – | – | – |
| 8.3 nM | 41% | > 10000 nM | > 10000 nM | – | – | – | CC(C)(Cc1ccc(Oc2ccc(C(N)=O)cn2)cc1)NC[C@H](O)COc1cccc2c1C1(CCCCC1)C(=O)N2 | 16% | – | – | – | – | – | – |
| 10.6 nM | 66.3% | > 10000 nM | > 10000 nM | – | – | – | CC(C)(Cc1ccc(Oc2ccc(C(N)=O)cn2)cc1)NC[C@H](O)COc1cccc2c1C1(CCCC1)C(=O)N2 | 8.6% | – | – | – | – | – | – |
| 5.2 nM | 67.9% | > 10000 nM | > 10000 nM | 10% | 6.5 nM | 10% | CC(C)(Cc1ccc(Oc2ccc(C(N)=O)cn2)cc1)NC[C@H](O)COc1cccc2c1C(C)(C)C(=O)N2 | 9.7% | 11.8 g | 13.7 g | 8% | 14% | 31% | 45% |
| 12 nM | 72.6% | > 10000 nM | > 10000 nM | – | – | – | CC1C(=O)Nc2cccc(OC[C@@H](O)CNC(C)(C)Cc3ccc(Oc4ccc(C(N)=O)cn4)cc3)c21 (stereo not given in full) | 10.4% | – | – | – | – | – | – |
| 17.6 nM | 71.2% | > 10000 nM | > 10000 nM | – | – | – | CC(C)(Cc1ccc(Oc2ccc(C(N)=O)cn2)cc1)NC[C@H](O)COc1cccc2c1C1(CCC1)C(=O)N2 | 14.8% | – | – | – | – | – | – |
| 24.4 nM | 50.5% | > 10000 nM | > 10000 nM | – | – | – | CC(C)(Cc1ccc(Oc2ccc(C(N)=O)cn2)cc1)NC[C@H](O)COc1cccc2c1CC(=O)N2 | 19.5% | – | – | – | – | – | – |
| 2.7 nM | 14.2% | > 10000 nM | > 10000 nM | – | – | – | CCC1(CC)C(=O)Nc2cccc(OC[C@@H](O)CNC(C)(C)Cc3ccc(Oc4ccc(C(N)=O)cn4)cc3)c21 | 2% | – | – | – | – | – | – |
| 12.3 nM | 15.6% | > 10000 nM | > 10000 nM | – | – | – | CC(C)(Cc1ccc(Oc2ccc(C(N)=O)cn2)cc1)NC[C@H](O)COc1cccc2c1C(Cc1ccccc1)C(=O)N2 (stereo not given in full) | – | – | – | – | – | – | – |
| 13.9 nM | 41.7% | > 10000 nM | > 10000 nM | – | – | – | CC(C)C1C(=O)Nc2cccc(OC[C@@H](O)CNC(C)(C)Cc3ccc(Oc4ccc(C(N)=O)cn4)cc3)c21 (stereo not given in full) | – | – | – | – | – | – | – |

| Compound | EC50 [1] | Emax [2] | EC50 [3] | EC50 [4] | bioavailability [9] | EC50 [11] | bioavailability [12] | Activity (Cardiac atrium) | Activity (Rattus norvegicus [5]) | Activity (Rattus norvegicus [6]) | Activity (Rattus norvegicus [7]) | Activity (Rattus norvegicus [8]) | Activity (Rattus norvegicus [10]) | Activity (Rattus norvegicus [13]) |
| --- | --- | --- | --- | --- | --- | --- | --- | --- | --- | --- | --- | --- | --- | --- |
| CC(C)(Cc1ccc(Oc2ccc(C(N)=O)cn2)cc1)NC[C@H](O)COc1cccc2c1C1(CC1)C(=O)N2 | 6.6 nM | 76.8% | 58.3 nM | 35.2 nM | – | – | – | 13.2% | – | – | – | – | – | – |
